The values below come from ChEMBL document CHEMBL1926561, “Neuroprotective efficacy of quinazoline type phosphodiesterase 7 inhibitors in cellular cultures and experimental stroke model” (Eur J Med Chem, 2012).

Series [1] concerns the target T1, High affinity 3',5'-cyclic-AMP phosphodiesterase 7A (Homo sapiens, UniProt Q13946). The series is described as follows: Inhibition of PDE7A assessed as hydrolysis of [3H]cAMP at 10 uM after 20 mins by scintillation proximity assay. The method, boiled down: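 PDE7A1 enzyme (0.02 units) incubated with 5 nCi [³H]cAMP plus inhibitor in kit assay buffer, 20 min at 30 °C. Scintillation binding beads (1 mg) then added to capture [³H]AMP, shaken 1 h at room temperature, settled 30 min, radioactivity counted.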

A short description of series [2]: Permeability of the compound after 2.5 hrs by PAMPA-BBB assay.
The test system of series [3] is Mus musculus. Kind of series: Neuroprotective effect against middle cerebral artery occlusion-induced focal cerebral ischemia in Swiss mouse stroke model assessed as reduction in infarct volume at 5 mg/kg after 15 mins (reference value: 15.4 +/- 1.1 %). The class given is functional. The arrangement: scale not given: the % may be the effect or the level left.
The test system of series [4] is Microglia. Kind of series: Antiinflammatory activity against rat microglial assessed as inhibition of LPS-induced nitrite production at 30 uM administered 1 hr before LPS challenge measured after 24 hrs by Griess reaction. The series is classed as functional. The method, boiled down: (§1)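 Rat microglia shaken off 15-day mixed glial cultures and kept in HAMS/DMEM (1:1) with 10% FBS plus 10 ng/ml GM-CSF; purity >98% by OX42 staining. Cells were pretreated with compound for 1 h, then given LPS for 24 h. Nitrite in the medium was measured by Griess reaction. Means ± SD of three independent experiments.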

The test system of series [5] is Cerebral cortex neuron. The series is described as follows: Antiinflammatory activity against E18 rat primary cortical neurons assessed as inhibition of […] at 30 uM […] measured after 24 hrs by Griess reaction. The series is classed as functional, cell-based. The method, boiled down:
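Rat E18 cortical neurons, plated on poly-lysine/gelatin and kept in Neurobasal with B-27, used at 7 days in culture. They were exposed for 24 h, with or without inhibitor, to cell-free supernatant from LPS-stimulated primary microglia. Nitrite in the medium was measured by Griess reaction. Means ± SD of three independent experiments.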

Series [6] concerns Astrocyte. The series is described as follows: Antiinflammatory activity against P2 rat astrocytes assessed as inhibition of LPS-induced nitrite production at 30 uM administered 1 hr before LPS challenge measured after 24 hrs by Griess reaction. The class given is functional, cell-based. The method, boiled down:
(§2)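 Astrocytes from neonatal (P2) rat cortex, grown in HAMS/DMEM (1:1) with 10% FBS, shaken to remove microglia and oligodendrocytes, then expanded. Cells were pretreated with compound for 1 h, then stimulated with LPS for 24 h. Nitrite in the medium was measured by Griess reaction. Means ± SD of three independent experiments.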

In series [7] the test system is Microglia. The series is described as follows: Antiinflammatory activity against rat microglial assessed as inhibition of LPS-induced nitrite production at 10 uM administered 1 hr before LPS challenge measured after 24 hrs by Griess reaction. The series is classed as functional. In short, it runs like this: as §1
In series [8] the target is T1, High affinity 3',5'-cyclic-AMP phosphodiesterase 7A. Kind of series: Inhibition of PDE7A assessed as hydrolysis of [3H]cAMP after 20 mins by scintillation proximity assay. In short, it runs like this:
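Purified PDE7A1 (0.02 units) was incubated with 5 nCi [3H]cAMP and inhibitor in kit assay buffer for 20 min at 30 °C. Scintillation beads binding [3H]AMP were added, shaken 1 h at room temperature and left to settle 30 min, then radioactivity was counted. IC50 came from a sigmoidal dose-response fit of radioactivity vs log concentration.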

Series [9] concerns Astrocyte. The series is described as follows: Antiinflammatory activity against P2 rat astrocytes assessed as inhibition of LPS-induced nitrite production at 10 uM administered 1 hr before LPS challenge measured after 24 hrs by Griess reaction. The series is classed as functional, cell-based. The method, boiled down: as §2
Series [10] deals with Microglia. The series is described as follows: Antiinflammatory activity against rat microglial assessed as inhibition of LPS-induced nitrite production at 1 uM administered 1 hr before LPS challenge measured after 24 hrs by Griess reaction. The series is classed as functional. The method, boiled down: as §1

Active and inactive are the calls of the source. The calls are words filed in the database; no cut-off is given here.

T1 sequence (Q13946 whole entry): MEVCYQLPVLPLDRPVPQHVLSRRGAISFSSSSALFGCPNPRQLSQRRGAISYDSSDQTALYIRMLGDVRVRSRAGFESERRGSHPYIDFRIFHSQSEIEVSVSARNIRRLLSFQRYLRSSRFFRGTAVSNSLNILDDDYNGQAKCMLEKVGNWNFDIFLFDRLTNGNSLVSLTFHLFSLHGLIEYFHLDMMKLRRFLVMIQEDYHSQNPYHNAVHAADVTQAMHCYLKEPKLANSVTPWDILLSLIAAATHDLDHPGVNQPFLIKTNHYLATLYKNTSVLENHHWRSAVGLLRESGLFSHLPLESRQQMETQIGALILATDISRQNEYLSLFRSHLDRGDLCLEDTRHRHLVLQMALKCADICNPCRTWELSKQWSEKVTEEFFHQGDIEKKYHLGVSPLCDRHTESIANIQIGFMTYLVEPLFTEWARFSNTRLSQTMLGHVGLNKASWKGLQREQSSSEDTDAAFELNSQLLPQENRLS

Take `COc1ccc(CCn2c(=O)[nH]c3ccc(Br)cc3c2=O)cc1`: the inhibition in [1] was -8.3%.

For `COc1ccc(Cn2c(=O)[nH]c3ncccc3c2=O)cc1`, in series [1], the inhibition came out at 8%.

Regarding `COc1ccc(CCn2c(=O)[nH]c3ccccc3c2=O)cc1`, the inhibition in [1] was -7.2%.

As to `COc1cc2[nH]c(=S)n(-c3cccnc3)c(=O)c2cc1OC`, in series [1], the inhibition was 19%.

As for `O=c1c2ccccc2[nH]c(=S)n1CCN1CCOCC1`, the inhibition in series [1] came out at 13.2%.

As for `COc1ccc(Cn2c(=O)[nH]c3ccccc3c2=O)cc1`, the inhibition in [1] was 9.3%.

Take `CN(C)CCCN1c2ccccc2Sc2ccccc21` [PROMAZINE]: the Papp at 2.5 h in series [2] was found to be 7.7 ×10⁻⁶ cm/s.

As for `Cc1cc(Br)c2[nH]c(=S)n(-c3ccccc3)c(=O)c2c1`, the inhibition in series [1] was found to be 4%.

Regarding `O=c1c2cccnc2[nH]c(=S)n1-c1ccccc1`, in [1], the inhibition was -3.1%.

As to `O=c1c2ccccc2[nH]c(=S)n1-c1cccnc1`, the inhibition in series [1] came to 10%.

Take `O=c1c2ccncc2[nH]c(=S)n1-c1ccccc1`: the inhibition in [1] turned out to be 9.3%.

Regarding `S=c1[nH]c2ccccc2c(=S)n1-c1ccccc1`, the Papp at 2.5 h in series [2] turned out to be 23.8 ×10⁻⁶ cm/s. Moreover, the Activity in [3] was determined as 10.8%. Also, the result in series [4], in [5] and in series [6] was Active.

In [2], `Cn1c(=O)c2c(ncn2C)n(C)c1=O` [CAFFEINE] gave a Papp at 2.5 h of 1.7 ×10⁻⁶ cm/s.

In [2], `CNCCCN1c2ccccc2CCc2ccccc21` [DESIPRAMINE] returned a Papp at 2.5 h of 15.7 ×10⁻⁶ cm/s.

As for `O=c1[nH]c2ccccc2c(=O)n1-c1ccc(Br)cc1F`, the inhibition in [1] was found to be 2.5%.

On to `O=c1c2ccccc2[nH]c(=S)n1-c1ccccc1`, for which the result in series [4], in [5] and in series [6] was Active.

For the molecule `COc1cc2[nH]c(=S)n(-c3ccccc3)c(=O)c2cc1OC`, the inhibition in series [1] is 13.2%.

Regarding `O=c1c2cccc(Cl)c2[nH]c(=S)n1-c1ccccc1Br`, the result in [7] and in series [9] was Active. Moreover, in [8], the half-maximal inhibitory concentration (IC50) is 1.8 µM. Also, the inhibition in series [1] amounted to 63.4%.

As to `O=c1c2ccncc2[nH]c(=S)n1-c1cccnc1`, the inhibition in series [1] is 2.7%.

Regarding `O=c1c2cccc(Cl)c2[nH]c(=S)n1-c1c(F)cccc1F`, the IC50 in series [8] amounted to 6.1 µM. The inhibition in series [1] stood at 74.9%. Besides, the outcome in series [9] and in series [10] was Active.

Turning to `O=c1c2cccnc2[nH]c(=S)n1-c1cccc(Br)c1`, the inhibition in series [1] amounted to 12.8%.

In series [2], `CCn1cc(C(=O)O)c(=O)c2cc(F)c(N3CCNCC3)nc21` [ENOXACIN] showed a Papp at 2.5 h of 1.2 ×10⁻⁶ cm/s.

As to `O=c1c2ccccc2[nH]c(=S)n1CCN1CCCCC1`, in series [1], the inhibition stood at 21.2%.

Take `COc1cc2[nH]c(=S)n(CCN3CCCCC3)c(=O)c2cc1OC`: the inhibition in [1] was determined as 12.7%.

Regarding `Cc1cccc2c(=O)n(-c3ccccc3Br)c(=S)[nH]c12`, the apparent permeability coefficient (Papp) at 2.5 h in [2] was 23.9 ×10⁻⁶ cm/s. Besides, the outcome in series [4], in [5] and in series [6] was Active.

Take `COc1cc2[nH]c(=S)n(CCN3CCOCC3)c(=O)c2cc1OC`: in series [1], the inhibition stood at 17.9%.

For the molecule `COc1ccc(CCn2c(=O)[nH]c3cnccc3c2=O)cc1`, the inhibition in series [1] was determined as 22.1%.
